Source: PubChem
MEKK2 WT-MEK5 – raises or lowers MEK5 binding to wildtype human MEKK2 PB1 domain. Q9Y2U5. bead flow cytometry, Alexa488-MEK5 binding to MEKK2 WT; actives lie on both sides. binding response (% of control), % at 10 µM. 290,000 tested, 1.1% active. AID 1531; in the data active means binding response below about 67% or above about 130%; inconclusive means no clear call, values can overlap the other calls; inactive means in between
Apaf1 inhib – human Apaf-1 inhibition. O14727. reconstituted apoptosome caspase-3 activity, DEVD-Rh110 fluorescence. inhibition, % at 20 µM. 330,000 tested, 0.71% active; active means inhibition of at least 40% at 20 µM;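 further: plate controls were DMSO wells for no effect and DEVD-CHO caspase inhibitor wells for full effect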
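Material: biochemical Apaf-1 apoptosome reconstitution. Medium: Hepes buffer, pH 7.5. Also added: cytochrome c activation, bis-DEVD rhodamine 110 substrate. Timing: 30 min compound preincubation, 50 min activation, room temperature. Measured by: rhodamine 110 fluorescence at Ex 480/Em 540 nm.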
UBC13 inh – human UBC13 polyubiquitination inhibition | inhibition, % at 20 µM | AID 485273 | P61088 | UBC13 polyubiquitin chain formation, TR-FRET | 330,000 tested, 0.47% active; in the data active means inhibition above about 45%, passing the limit was not always enough; inconclusive means no clear call, values can overlap the other calls
MEKK3 PB1 HTS – raises or lowers MEK5 binding to the human MEKK3 PB1 domain; Q99759; bead-based flow cytometry, Alexa488-MEK5 binding to MEKK3; actives lie on both sides; 0 = blocked by unlabeled MEK5, 100 = vehicle; binding response (% of control), % at 10 µM; 290,000 tested, 1.4% active; AID 1529;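 active means binding response more than 3 SD above or below the average of its plate-row segment, actives on both sides; inconclusive means wells at one plate position flagged as instrument error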;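 further: Alexa488 bead fluorescence after subtracting the streptavidin-only scavenger bead signal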
Target sequence (Q99759 whole entry, looked up, the tested form may be a part): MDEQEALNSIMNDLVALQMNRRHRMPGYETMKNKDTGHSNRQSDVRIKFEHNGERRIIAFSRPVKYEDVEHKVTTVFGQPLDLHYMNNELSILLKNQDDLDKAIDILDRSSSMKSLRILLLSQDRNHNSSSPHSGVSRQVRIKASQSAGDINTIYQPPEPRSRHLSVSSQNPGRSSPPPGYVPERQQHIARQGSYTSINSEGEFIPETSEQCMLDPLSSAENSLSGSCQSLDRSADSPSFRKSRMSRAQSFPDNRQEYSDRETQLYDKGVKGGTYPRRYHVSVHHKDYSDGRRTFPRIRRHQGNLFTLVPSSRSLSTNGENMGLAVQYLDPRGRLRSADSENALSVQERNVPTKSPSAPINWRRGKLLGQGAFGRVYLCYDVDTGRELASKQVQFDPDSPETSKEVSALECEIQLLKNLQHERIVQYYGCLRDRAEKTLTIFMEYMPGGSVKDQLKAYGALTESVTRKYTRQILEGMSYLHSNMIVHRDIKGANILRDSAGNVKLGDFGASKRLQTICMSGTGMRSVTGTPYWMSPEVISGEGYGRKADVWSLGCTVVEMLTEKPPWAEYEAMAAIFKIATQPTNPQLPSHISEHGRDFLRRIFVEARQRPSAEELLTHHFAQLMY
MEKK2mut PB1 HTS – signal of MEK5 binding to mutant human MEKK2 PB1 domain. bead flow cytometry, Alexa488-MEK5 binding to MEKK2 mutant. percent response, % at 10 µM. 290,000 tested, 0.35% active. AID 1530; in the data active means percent response above about 24%, passing the limit was not always enough
Apaf-1 inh conf2 – confirmation of Apaf-1 inhibitors; shares compounds with Apaf1 inhib; reconstituted apoptosome, caspase-3 DEVD-Rh110 fluorescence; inhibition, % at 20 µM; 1,800 tested, 25% active; AID 504614;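 active means mean inhibition of at least 40% at 20 µM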;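 further: plate controls were DMSO wells for no effect and DEVD-CHO caspase inhibitor control wells for full effect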
Rh110 interf inh – counter-screen for Apaf-1 inhibitors: fluorescence interference; shares compounds with Apaf1 inhib; Rh110 fluorescence interference, quenched caspase reaction; activation (fluorescence interference), % at 20 µM; 1,800 tested, under 10 active; AID 504615;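 active means signal rise of 40% or more at 20 µM, treated as a fluorescence artifact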
Fluor interf inh – counter-screen for Apaf-1 inhibitors: fluorescence interference, dose response | shares compounds with Apaf1 inhib | fluorescence interference counterscreen, Apaf-1 assay format | IC50, µM | 460 tested, under 10 active | AID 588538; call rule not given here
* hit, by the source's call; ? = inconclusive; / = no result shown. A selection: hits, their analogues and other compounds. The true share with any hit is near 2.9%.

SMILES | MEKK2 WT-MEK5 | Apaf1 inhib | UBC13 inh | MEKK3 PB1 HTS | MEKK2mut PB1 HTS | Apaf-1 inh conf2 | Rh110 interf inh | others
CC1CCN(C2=C(NS(=O)(=O)c3ccc(Cl)cc3)C(=O)c3ccccc3C2=O)CC1 | 100 | 46* | -45 | 121 | 1 | 15 | -21
N#Cc1c(N)n(CCNC(=O)c2ccc(Cl)cc2)c2nc3ccccc3nc12 | 113 | 67* | -2 | 108 | 9 | 22 | 4
CN(C)C(=O)c1c(C(F)(F)F)nn(C)c1Cl | 101 | 4 | 2 | 102 | 0 | / | /
Cc1ccc(/C=C2/Sc3ccc(C(=O)NCCN4CCOCC4)cc3NC2=O)cc1 | 108 | 17 | 6 | 101 | 4 | / | /
O=C(O)c1ccc(N2C(=O)/C(=C/c3ccc(-c4ccc([N+](=O)[O-])cc4)o3)C=C2c2ccccc2)cc1 | / | 52* | -50 | 52 | 30 | 8 | 16
C[C@H]1CN([C@@H](C)CO)C(=O)Cc2cc(NC(=O)CCC(F)(F)F)ccc2O[C@H]1CN(C)Cc1ccc(-c2ccccc2)cc1 | / | 41* | 9 | / | / | 23 | -6
O=C(NCCc1c[nH]c2ccccc12)C(=O)NCC(c1ccco1)N1CCN(c2ccccc2)CC1 (centres undefined) | 104 | 5 | 2 | 100 | -1 | / | /
S=C(Nc1ccc(Br)cc1Cl)Nn1cnnc1 | 83 | 6 | -3 | 84 | -12 | / | /
COc1ccc(-c2cn(Cc3ccc(C(=O)NCc4ccc(C)cc4)cc3)c(C(C)N)n2)cc1 (centres undefined) | / | 22 | 43 | / | / | / | /
O=C(NCCOc1nc(N2CCCCC2)nc(N2CCCCC2)n1)Nc1ccccc1 | 106 | 41* | -9 | 106 | 5 | 15 | 11
O=C(CCNS(=O)(=O)c1ccc(Br)cc1)NCc1ccco1 | / | 4 | 0 | / | / | / | /
CC(=O)c1cc(O)c2ccccc2c1O | 93 | 58* | -41 | 96 | 3 | 11 | 3
COCCNC(=O)c1c(N)n(CCCn2ccnc2)c2nc3ccccc3nc12 | 89 | 94* | -14 | 90 | -6 | 27 | 11
Cn1ccnc1COc1ccc(C=O)cc1 | 111 | -16 | 5 | 105 | 2 | / | /
c1cc2cn[nH]c2cc1NC1CCCCCC1 | 109 | 53* | -12 | 106 | 4 | 68* | 7 | Fluor interf inh=>100
COc1ccc(S(=O)(=O)N2CCOCC2)cc1NC(=O)CN1C(=O)NC2(CCCCC2C)C1=O (centres undefined) | / | 6 | -6 | / | / | / | /
Cc1cc(-c2nn(-c3ccccc3F)cc2CN2CCC(C(N)=O)CC2)c(C)s1 | 114 | -15 | -6 | 99 | 7 | / | /
CCOC(=O)C1CCCN(C(=O)c2cccc(S(=O)(=O)N(C)c3c(C)n(C)n(-c4ccccc4)c3=O)c2)C1 (centres undefined) | 101 | 49* | 26 | 102 | 2 | 33 | 7
COc1cccc(NC(=O)C2CCC(CNS(=O)(=O)c3cccc4cccnc34)CC2)c1 (centres undefined) | 99 | 10 | -2 | 102 | 0 | / | /
CCCOc1cc(NCc2ccccc2)c2ncn(C(C)C)c2c1 | / | 44* | 25 | / | / | 54* | 22 | Fluor interf inh=>100
Cc1cc2cc(CNC(=O)Nc3ccc(Cl)c(Cl)c3)ccc2n1C | 95 | 62* | -10 | 96 | 4 | 8 | -1
Cc1cc(Br)ccc1SCC(=O)OCC(=O)NC1CC1 | 99 | 12 | -3 | 106 | -1 | / | /
Cc1cc(C(=O)Cn2c(CO)nc3ccccc32)c(C)n1C | 102 | -10 | -4 | 103 | 3 | / | /
COc1ccc2c(c1)c1ccc3c(c1n2C)C(=O)C=CC3=O | 97 | 71* | -34 | 103 | -3 | 57* | 5 | Fluor interf inh=>100
COc1ccc(CC(=O)N(C)CC(=O)Nc2ccccc2C(F)(F)F)cc1S(=O)(=O)N1CCOCC1 | / | 46* | 8 | / | / | 37 | 2
SMILES | MEKK2 WT-MEK5 | Apaf1 inhib | UBC13 inh | MEKK3 PB1 HTS | MEKK2mut PB1 HTS | Apaf-1 inh conf2 | Rh110 interf inh | others
O=C(c1ccc2nc(-c3ccco3)c(-c3ccco3)nc2c1)N1CCN(c2ncccn2)CC1 | 88 | 57* | -28 | 95 | -8 | 22 | 0
COc1ccccc1C(=O)Nc1ccc(Oc2nnc(-c3ccc(C)cc3)c3ccccc23)cc1 | 90 | 40* | -18 | 99 | 7 | 8 | 6
Cc1cc(Cl)ccc1OCC(=O)Nc1ccccc1N1CCOCC1 | 107 | 25 | 12 | 109 | 3 | / | /
CN1N=C(C(C)(C)C)CC1=O | 95 | 41* | -8 | 100 | 0 | 11 | 7
O=C1/C(=N\S(=O)(=O)c2cccs2)C([n+]2ccc(CCCc3ccccc3)cc2)=C([O-])c2ccccc21 | 99 | 46* | -90 | 99 | -11 | 13 | -6
CC1CCN(C2=C(NS(=O)(=O)c3ccc(Br)cc3)C(=O)c3ccccc3C2=O)CC1 | 96 | 54* | -91 | 101 | -3 | 26 | -3
COc1ccc(Nc2ccc(Nc3ccc(OC)cc3)nn2)cc1 | 114 | 6 | 4 | 112 | 5 | / | /
CC1CCN(C(CNS(=O)(=O)c2ccccc2)c2ccccc2)CC1 (centres undefined) | / | 2 | 0 | / | / | / | /
COc1ccc(CN2CCN(CC(O)Cn3c4ccccc4c4ccccc43)CC2)cc1 (centres undefined) | 111 | 17 | 24 | 93 | 0 | / | /
CCOc1c(O)ccc(/C=C2\SC(=S)NC2=O)c1[N+](=O)[O-] | 95 | 56* | -45 | 95 | -1 | 55* | 5 | Fluor interf inh=>100
COc1cc(Cn2c(N)c(C#N)c3nc4ccccc4nc32)cc(OC)c1 | / | 58* | 22 | / | / | 18 | 4
Cc1cc(NC(=O)NC(=O)c2ccccc2)no1 | 103 | -13 | 6 | 105 | 7 | / | /
O=c1cc(N/N=C/c2ccccc2)[nH]c(=O)[nH]1 | / | 68* | -33 | / | / | 43* | 8 | Fluor interf inh=>100
CCC(C(=O)NCC1CCCO1)n1nc(C)c2sc3ccccc3c2c1=O (centres undefined) | 97 | 6 | 3 | 98 | 2 | / | /
Fc1ccccc1NC(=S)Nc1cccc2cnccc12 | 94 | 97* | -37 | 94 | -2 | 12 | -4
